How the values were obtained:
[1] = target: Mitogen-activated protein kinase 10 (Homo sapiens, UniProt P53779); assay: Inhibition of JNK3 Lys2 labeling site in human Huh-7 cell lysate at 1 uM by KiNativ Profiling analysis relative to control; type: subcellular
[2] = target: T1, Ephrin type-B receptor 4 (Homo sapiens) (UniProt P54760); assay: Inhibition of EphB4 ACT labeling site in human A-375 cells at 0.5 uM by KiNativ Profiling analysis relative to control; type: cell-based
T1 sequence (whole entry): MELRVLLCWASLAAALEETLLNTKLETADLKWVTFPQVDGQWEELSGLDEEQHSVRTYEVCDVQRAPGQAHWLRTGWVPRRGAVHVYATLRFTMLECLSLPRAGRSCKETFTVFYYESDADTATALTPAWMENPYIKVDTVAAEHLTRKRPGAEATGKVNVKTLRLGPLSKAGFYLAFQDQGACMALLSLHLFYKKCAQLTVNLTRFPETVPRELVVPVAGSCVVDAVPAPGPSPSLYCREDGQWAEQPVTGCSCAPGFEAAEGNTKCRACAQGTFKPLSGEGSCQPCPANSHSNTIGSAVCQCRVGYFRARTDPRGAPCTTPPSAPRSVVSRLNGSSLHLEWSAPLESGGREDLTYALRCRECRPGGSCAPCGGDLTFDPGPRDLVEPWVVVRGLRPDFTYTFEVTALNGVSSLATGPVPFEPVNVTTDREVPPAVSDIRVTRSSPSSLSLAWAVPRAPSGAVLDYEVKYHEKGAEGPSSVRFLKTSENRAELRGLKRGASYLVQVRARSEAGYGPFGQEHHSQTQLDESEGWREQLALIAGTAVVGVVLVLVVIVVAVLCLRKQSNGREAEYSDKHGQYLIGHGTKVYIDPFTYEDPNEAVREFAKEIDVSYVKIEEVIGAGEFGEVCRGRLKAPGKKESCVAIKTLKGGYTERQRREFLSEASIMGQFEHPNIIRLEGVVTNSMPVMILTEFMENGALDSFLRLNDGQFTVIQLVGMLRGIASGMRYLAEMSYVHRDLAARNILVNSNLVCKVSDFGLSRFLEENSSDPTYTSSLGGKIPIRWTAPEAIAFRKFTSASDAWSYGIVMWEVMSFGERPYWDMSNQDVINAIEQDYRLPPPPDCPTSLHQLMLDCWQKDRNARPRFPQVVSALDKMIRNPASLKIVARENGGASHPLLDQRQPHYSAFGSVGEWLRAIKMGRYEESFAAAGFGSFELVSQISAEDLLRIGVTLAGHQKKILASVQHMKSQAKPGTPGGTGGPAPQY
Procedure, shortened: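 Live A375 melanoma cells were treated with compound at 0.5 or 5 μM, then lysed. Lysates were labeled with a lysine-reactive ATP or ADP-biotin probe. The read-out was protection of each kinase probe-labeling site from labeling, relative to control.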

[3] = target: T2, Scaffold protein ILK (Homo sapiens) (UniProt Q13418); assay: Inhibition of ILK Lys1 labeling site in human A-375 cells at 5 uM by KiNativ Profiling analysis relative to control; type: cell-based
T2 sequence (whole entry): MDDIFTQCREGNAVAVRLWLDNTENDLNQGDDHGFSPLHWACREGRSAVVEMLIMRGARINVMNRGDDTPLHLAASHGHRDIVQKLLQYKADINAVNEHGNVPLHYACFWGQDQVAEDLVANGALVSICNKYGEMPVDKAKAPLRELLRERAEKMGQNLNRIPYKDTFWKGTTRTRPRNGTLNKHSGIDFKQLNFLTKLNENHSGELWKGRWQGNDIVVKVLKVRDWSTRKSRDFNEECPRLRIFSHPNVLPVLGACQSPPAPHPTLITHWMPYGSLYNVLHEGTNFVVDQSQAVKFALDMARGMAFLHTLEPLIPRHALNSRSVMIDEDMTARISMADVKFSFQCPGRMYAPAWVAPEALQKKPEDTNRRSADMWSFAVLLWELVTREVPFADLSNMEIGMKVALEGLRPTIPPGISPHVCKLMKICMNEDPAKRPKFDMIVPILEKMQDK

[4] = target: Serine/threonine-protein kinase WNK2 (Homo sapiens) (UniProt Q9Y3S1); assay: Inhibition of Wnk2 ACT labeling site in human A-375 cells at 0.5 uM by KiNativ Profiling analysis relative to control; type: cell-based
[5] = target: T3, Kinase suppressor of Ras 2 (Homo sapiens) (UniProt Q6VAB6); assay: Inhibition of KSR2 ACT labeling site in human A-375 cells at 0.05 uM by KiNativ Profiling analysis relative to control; type: cell-based
T3 sequence (whole entry): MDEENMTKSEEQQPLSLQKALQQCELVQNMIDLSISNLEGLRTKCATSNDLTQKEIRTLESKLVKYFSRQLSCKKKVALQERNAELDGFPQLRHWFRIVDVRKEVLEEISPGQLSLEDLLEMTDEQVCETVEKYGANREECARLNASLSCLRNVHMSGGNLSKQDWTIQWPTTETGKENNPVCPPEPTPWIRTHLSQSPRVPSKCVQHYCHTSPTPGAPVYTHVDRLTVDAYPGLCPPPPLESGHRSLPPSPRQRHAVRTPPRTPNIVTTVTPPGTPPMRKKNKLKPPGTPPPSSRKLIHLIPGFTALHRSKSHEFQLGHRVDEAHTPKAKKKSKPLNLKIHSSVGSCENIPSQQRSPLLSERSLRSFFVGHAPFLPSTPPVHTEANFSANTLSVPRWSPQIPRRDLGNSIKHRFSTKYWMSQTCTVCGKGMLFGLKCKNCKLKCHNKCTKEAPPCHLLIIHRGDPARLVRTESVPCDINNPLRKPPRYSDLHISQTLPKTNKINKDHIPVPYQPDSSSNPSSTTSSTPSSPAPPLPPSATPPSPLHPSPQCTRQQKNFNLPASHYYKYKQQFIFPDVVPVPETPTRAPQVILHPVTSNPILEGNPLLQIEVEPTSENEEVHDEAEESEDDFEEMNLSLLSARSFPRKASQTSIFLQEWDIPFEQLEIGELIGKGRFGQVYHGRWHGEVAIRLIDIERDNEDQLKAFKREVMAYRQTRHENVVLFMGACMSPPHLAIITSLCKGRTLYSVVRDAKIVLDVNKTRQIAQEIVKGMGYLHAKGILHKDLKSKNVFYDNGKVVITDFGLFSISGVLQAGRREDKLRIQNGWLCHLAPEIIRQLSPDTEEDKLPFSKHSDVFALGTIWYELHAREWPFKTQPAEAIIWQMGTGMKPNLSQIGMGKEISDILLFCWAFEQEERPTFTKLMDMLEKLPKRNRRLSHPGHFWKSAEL

[6] = target: Serine/threonine-protein kinase MARK2 (Homo sapiens) (UniProt Q7KZI7); assay: Inhibition of MARK2 Lys2 labeling site harbouring DLKAENLLLDADMNIK in human A-375 cells at 0.05 uM by KiNativ Profiling analysis relative to control; type: cell-based
Chain of Serine/threonine-protein kinase MARK2 (Homo sapiens) (Q7KZI7 whole entry): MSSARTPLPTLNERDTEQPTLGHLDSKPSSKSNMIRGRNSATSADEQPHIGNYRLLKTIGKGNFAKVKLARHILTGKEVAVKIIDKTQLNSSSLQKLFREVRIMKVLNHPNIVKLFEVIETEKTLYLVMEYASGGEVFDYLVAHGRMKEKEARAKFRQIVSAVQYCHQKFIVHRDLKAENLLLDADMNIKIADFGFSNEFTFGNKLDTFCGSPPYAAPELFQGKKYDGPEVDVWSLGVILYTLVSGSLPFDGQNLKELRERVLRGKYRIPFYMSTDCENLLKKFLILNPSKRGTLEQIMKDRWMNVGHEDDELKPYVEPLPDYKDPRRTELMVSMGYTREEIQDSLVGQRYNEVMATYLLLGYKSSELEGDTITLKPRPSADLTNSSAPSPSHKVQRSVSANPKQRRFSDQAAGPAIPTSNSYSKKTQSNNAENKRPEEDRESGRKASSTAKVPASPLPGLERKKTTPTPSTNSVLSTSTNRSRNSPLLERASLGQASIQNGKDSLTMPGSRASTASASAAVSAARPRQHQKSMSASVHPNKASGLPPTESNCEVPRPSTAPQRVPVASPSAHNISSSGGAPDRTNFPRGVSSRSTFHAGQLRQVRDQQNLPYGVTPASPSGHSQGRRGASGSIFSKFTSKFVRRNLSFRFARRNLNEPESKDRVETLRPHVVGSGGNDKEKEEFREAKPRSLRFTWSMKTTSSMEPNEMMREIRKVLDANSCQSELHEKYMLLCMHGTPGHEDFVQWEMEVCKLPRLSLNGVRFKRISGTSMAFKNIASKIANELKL

Chain of Mitogen-activated protein kinase 10 (P53779 whole entry): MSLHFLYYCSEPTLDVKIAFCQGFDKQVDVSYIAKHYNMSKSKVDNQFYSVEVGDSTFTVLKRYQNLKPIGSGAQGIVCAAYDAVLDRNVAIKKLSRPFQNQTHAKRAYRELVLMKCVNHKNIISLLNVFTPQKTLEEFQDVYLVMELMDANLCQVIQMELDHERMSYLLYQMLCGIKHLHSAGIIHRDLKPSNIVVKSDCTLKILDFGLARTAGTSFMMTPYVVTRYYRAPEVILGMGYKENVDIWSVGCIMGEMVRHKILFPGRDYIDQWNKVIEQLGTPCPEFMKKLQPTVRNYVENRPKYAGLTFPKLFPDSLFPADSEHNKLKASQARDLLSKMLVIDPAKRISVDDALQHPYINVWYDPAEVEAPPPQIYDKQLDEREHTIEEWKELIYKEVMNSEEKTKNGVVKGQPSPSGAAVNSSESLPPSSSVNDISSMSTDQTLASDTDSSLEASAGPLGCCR
Chain of Serine/threonine-protein kinase WNK2 (Homo sapiens) (Q9Y3S1 whole entry): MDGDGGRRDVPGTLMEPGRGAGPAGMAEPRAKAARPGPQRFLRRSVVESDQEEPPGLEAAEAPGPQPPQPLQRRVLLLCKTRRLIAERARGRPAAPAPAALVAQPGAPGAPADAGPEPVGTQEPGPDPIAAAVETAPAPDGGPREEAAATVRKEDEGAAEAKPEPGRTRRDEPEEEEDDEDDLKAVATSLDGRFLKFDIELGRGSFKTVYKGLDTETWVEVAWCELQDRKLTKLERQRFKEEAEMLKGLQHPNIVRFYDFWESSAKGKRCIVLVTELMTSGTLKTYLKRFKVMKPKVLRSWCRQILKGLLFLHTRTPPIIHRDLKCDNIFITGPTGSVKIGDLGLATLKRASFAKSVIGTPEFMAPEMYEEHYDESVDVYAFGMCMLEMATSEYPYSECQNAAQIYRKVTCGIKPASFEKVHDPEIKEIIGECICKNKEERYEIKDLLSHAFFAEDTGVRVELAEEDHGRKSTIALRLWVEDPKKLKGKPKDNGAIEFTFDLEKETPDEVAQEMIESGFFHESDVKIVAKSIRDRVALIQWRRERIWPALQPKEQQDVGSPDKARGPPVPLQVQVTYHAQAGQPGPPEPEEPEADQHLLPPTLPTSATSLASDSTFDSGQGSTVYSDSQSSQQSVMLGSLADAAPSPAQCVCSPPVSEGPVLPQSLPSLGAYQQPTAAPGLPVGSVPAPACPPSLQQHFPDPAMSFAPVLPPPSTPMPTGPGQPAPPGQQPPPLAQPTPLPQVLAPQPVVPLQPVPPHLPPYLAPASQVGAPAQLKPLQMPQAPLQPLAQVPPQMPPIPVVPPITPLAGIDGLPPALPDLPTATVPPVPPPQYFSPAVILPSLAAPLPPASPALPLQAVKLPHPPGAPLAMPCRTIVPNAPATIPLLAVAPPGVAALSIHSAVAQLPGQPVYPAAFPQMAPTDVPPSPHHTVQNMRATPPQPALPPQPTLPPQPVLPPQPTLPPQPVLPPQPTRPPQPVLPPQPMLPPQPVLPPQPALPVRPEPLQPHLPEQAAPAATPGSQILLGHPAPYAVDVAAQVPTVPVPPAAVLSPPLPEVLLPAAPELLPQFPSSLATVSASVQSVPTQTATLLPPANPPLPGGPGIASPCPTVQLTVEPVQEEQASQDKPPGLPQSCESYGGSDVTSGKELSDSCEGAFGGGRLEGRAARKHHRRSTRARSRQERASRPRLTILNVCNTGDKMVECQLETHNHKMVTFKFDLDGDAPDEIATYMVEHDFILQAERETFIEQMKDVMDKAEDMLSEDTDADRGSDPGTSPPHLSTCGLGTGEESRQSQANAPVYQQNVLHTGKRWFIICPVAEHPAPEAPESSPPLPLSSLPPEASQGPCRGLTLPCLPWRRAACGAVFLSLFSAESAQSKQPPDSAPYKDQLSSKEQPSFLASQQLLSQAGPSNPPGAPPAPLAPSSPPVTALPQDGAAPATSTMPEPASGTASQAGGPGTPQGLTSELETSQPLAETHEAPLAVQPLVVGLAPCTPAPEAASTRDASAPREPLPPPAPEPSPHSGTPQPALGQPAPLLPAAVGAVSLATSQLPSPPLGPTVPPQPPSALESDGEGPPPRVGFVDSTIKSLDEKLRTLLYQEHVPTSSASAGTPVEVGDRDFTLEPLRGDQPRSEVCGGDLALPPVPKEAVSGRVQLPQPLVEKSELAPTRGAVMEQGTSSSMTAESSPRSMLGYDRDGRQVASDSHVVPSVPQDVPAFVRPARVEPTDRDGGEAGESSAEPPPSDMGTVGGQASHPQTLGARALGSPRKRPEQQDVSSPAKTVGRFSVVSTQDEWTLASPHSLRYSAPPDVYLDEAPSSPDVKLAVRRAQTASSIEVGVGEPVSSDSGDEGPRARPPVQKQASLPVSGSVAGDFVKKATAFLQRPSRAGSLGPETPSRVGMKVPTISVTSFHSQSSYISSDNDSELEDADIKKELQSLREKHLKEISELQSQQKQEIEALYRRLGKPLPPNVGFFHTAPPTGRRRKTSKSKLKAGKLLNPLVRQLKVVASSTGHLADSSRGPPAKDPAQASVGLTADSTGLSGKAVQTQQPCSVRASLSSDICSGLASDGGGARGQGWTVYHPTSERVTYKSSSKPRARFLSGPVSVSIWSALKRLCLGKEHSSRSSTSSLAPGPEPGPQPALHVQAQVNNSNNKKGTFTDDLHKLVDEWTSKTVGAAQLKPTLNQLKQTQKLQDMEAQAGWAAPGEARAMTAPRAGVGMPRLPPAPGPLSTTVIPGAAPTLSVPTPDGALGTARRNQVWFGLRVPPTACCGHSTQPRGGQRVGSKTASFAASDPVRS

Compound | inhibition [1] [%] | inhibition [2] [%] | inhibition [3] [%] | inhibition [4] [%] | inhibition [5] [%] | inhibition [6] [%]
CNc1cc(Oc2cc(C(=O)Nc3cc(-n4cnc(C)c4)cc(C(F)(F)F)c3)ccc2C)ncn1 | 18.4 | – | – | – | – | –
CCN1CCN(Cc2ccc(NC(=O)c3ccc(C)c(Oc4ccnc5[nH]ccc45)c3)cc2C(F)(F)F)CC1 | – | 39.2 | -9.9 | 3.9 | 37 | 19.5
CCN1CCN(Cc2ccc(NC(=O)c3ccc(C)c(/C=C/c4cnc5[nH]ccc5c4OC)c3)cc2C(F)(F)F)CC1 | – | 78.1 | -8.7 | 6.9 | 8.6 | 11.6
CNc1cc(Oc2cc(C(=O)Nc3cc(N4CCN(C)CC4)cc(C(F)(F)F)c3)ccc2C)ncn1 | 7 | – | – | – | – | –
